# Source: PMC6028879 (Clinical Pharmacokinetics, 2018)
# Assays:
# Drug-drug interaction = type: in vivo, human; settings: ITZ 200 mg oral solution once daily; during the blood sampling period for VPR
# In short: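 This was a fixed-sequence, open-label study. In period 1, the test compound was given as a single oral 4 mg tablet, fasted, with water. After a washout of ≥ 4 weeks, itraconazole 200 mg oral solution was given once daily for 14 days. On day 4 the test compound was dosed 1 h after itraconazole. Plasma was sampled to 11 or 13 days and measured by validated LC–MS/MS. Non-compartmental analysis was used. Log-transformed AUC0–11d and Cmax were analysed by ANOVA with treatment and subject effects, giving ratio estimates, 90% CI and 95% PI.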
# [1] = ulipristal acetate with ketoconazole; cited from earlier work
SMILES,geometric mean ITZ trough concentrations (Drug-drug interaction),increase in exposure with ketoconazole [1] [fold]
"CCC(C)n1ncn(-c2ccc(N3CCN(c4ccc(OCC5COC(Cn6cncn6)(c6ccc(Cl)cc6Cl)O5)cc4)CC3)cc2)c1=O (centres unmarked) [ITZ, Itraconazole]",above 530 µg/L,
CC(=O)O[C@]1(C(C)=O)CC[C@H]2[C@@H]3CCC4=CC(=O)CCC4=C3[C@@H](c3ccc(N(C)C)cc3)C[C@@]21C [ulipristal acetate],,5.8
